Test results: ChEMBL document CHEMBL1122206, “Use of adenine nucleotide derivatives to assess the potential of exo-active-site-directed reagents as species- or isozyme-specific enzyme inactivators. 5. Interactions of adenosine 5'-triphosphate derivatives with rat pyruvate kinases, Escherichia coli thymidine kinase, and yeast and rat …” (1982)

Experiments:
[1] = target: T1, Hexokinase-1 (Rattus norvegicus) (UniProt P05708); experiment: Substrate activity for rat hexokinase I as 1:1 Mg complex at 5.0 mM
T1 sequence (whole entry): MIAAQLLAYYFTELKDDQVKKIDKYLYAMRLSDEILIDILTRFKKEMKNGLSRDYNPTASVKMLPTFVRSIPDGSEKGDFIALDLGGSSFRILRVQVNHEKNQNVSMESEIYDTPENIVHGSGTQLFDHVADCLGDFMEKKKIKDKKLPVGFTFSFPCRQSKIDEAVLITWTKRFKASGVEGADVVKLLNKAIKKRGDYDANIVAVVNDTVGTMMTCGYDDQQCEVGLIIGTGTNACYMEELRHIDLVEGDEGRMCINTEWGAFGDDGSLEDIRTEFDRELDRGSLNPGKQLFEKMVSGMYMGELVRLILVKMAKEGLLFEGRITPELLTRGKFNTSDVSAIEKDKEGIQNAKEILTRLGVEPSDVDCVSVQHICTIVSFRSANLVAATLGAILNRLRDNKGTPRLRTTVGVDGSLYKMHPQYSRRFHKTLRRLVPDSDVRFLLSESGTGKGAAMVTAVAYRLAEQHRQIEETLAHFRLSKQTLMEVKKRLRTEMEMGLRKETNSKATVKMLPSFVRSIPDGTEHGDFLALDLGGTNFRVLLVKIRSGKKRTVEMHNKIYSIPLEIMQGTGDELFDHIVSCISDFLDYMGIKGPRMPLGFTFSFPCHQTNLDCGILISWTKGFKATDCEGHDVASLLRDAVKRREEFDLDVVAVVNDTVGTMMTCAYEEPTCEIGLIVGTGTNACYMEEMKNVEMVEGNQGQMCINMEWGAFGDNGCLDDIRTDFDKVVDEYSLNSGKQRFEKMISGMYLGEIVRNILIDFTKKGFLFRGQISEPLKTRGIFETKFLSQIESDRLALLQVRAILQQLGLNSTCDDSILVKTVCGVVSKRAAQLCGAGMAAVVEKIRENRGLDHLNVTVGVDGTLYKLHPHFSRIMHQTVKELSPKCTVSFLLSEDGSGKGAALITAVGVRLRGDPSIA
Outline: (§1)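 Hexokinase activity read at 22 °C as A340 change, coupled to glucose-6-phosphate dehydrogenase, in 0.05 M Tris-HCl pH 7.6 with 6.6 mM MgCl2, 10 mM α-D-glucose and 0.93 mM NADP. Donor was 5.0 mM MgATP derivative (1:1 Mg complex) in place of ATP. Yeast HK was isoelectric-focused. Rat HK I and III came from electrofocused liver extract, HK II from dialysed muscle extract.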

[2] = Substrate concentration for half maximal velocity was reported for yeast hexokinase
Outline: (§2)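 Coupled glucose-6-phosphate dehydrogenase/NADP assay: A340 rate at 22 °C in 0.05 M Tris-HCl pH 7.6 with 6.6 mM MgCl2, 10 mM α-D-glucose and 0.93 mM NADP, nucleotide varied. KM was taken from linear double-reciprocal plots. Rat HK I and III came from electrofocused, dialysed liver extract, HK II from dialysed muscle extract, and yeast HK was isoelectric-focused.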

[3] = Substrate concentration for half maximal velocity was reported for rat hexokinase II; outline: as §2
[4] = Substrate concentration for half maximal velocity was reported for rat hexokinase I; outline: as §2
[5] = target: Thymidine kinase (Escherichia coli) (UniProt P23331); experiment: Compound was tested for the loss of thymidine kinase activity from Escherichia coli after 6 hr at 0 degrees C at 10 mM
[6] = target: T1, Hexokinase-1 (Rattus norvegicus); experiment: Time dependent inhibition of Hexokinase type I activity after 6 h, at 22 degrees celsius, at 5 mM compound
[7] = target: T2, Hexokinase-3 (Rattus norvegicus) (UniProt P27926); experiment: Time dependent inhibition of Hexokinase type III activity after 6 h, at 22 degrees celsius, at 5 mM
T2 sequence (whole entry): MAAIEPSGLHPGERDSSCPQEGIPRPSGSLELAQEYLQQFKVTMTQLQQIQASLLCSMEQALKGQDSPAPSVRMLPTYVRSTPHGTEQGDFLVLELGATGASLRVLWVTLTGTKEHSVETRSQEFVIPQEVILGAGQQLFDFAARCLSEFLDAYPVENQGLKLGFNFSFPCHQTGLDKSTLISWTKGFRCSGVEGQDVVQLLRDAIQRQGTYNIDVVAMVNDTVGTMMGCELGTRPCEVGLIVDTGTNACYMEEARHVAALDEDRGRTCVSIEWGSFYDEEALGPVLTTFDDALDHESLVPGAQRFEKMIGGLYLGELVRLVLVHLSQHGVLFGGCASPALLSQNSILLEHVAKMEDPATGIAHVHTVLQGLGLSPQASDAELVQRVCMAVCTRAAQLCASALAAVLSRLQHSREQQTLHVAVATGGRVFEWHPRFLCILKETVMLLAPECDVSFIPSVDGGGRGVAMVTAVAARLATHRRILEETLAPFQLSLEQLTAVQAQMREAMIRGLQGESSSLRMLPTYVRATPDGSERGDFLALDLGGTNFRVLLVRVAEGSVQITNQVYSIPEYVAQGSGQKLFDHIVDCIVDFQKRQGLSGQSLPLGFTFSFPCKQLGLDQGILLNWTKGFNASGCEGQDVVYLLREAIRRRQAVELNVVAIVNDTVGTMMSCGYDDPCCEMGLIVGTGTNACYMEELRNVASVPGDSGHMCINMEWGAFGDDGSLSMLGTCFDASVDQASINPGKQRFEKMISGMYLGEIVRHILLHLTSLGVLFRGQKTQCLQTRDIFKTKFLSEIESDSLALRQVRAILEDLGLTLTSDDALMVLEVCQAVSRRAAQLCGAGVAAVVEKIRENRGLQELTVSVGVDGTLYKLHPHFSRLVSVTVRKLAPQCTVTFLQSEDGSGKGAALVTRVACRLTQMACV

[8] = Compound was tested for substrate constants with rat hexokinase. Maximal velocity Vmax was reported
Outline: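 Rat HK I and HK III came from liver extract of an adult male Sprague-Dawley rat and were separated by electrofocusing and dialysed; HK II was dialysed muscle extract. The coupled assay ran at 22 °C in 0.05 M Tris-HCl pH 7.6 with 6.6 mM MgCl2, 10 mM glucose, 0.93 mM NADP and G6P dehydrogenase, read at 340 nm. Constants came from linear double-reciprocal plots.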

[9] = Substrate concentration for half maximal velocity was reported for rat hexokinase III; outline: as §2
[10] = test system: Saccharomyces cerevisiae; experiment: Substrate activity against yeast hexokinase as 1:1 Mg complexes at 5.0 mM; outline: as §1
[11] = target: T2, Hexokinase-3 (Rattus norvegicus); experiment: Substrate activity for rat hexokinase III as 1:1 Mg complex at 5.0 mM; outline: as §1
[12] = Tested for the velocity of 2.8 mM compound relative to that of 2.8 mM MgATP in the assay
Outline: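 E. coli TK substrate test. 0.5 h after adding inhibitor, the mixture was diluted to 2.8 mM derivative in thymidine assay medium without ATP and with 1.42 mM MnCl2. Incubated 15 min at 37 °C, in the linear range. [14C]TMP formed was compared with that from 2.8 mM ATP under the same conditions.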

Thymidine kinase (Escherichia coli), sequence (P23331 whole entry, looked up): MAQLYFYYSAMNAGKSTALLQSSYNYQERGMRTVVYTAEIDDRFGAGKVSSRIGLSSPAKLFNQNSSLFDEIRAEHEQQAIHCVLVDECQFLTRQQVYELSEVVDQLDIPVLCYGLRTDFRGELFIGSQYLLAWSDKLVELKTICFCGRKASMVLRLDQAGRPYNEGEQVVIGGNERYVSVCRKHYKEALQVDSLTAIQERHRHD

Nc1ncnc2c1ncn2[C@@H]1O[C@H](COP(=O)(O)OP(=O)(O)OP(=O)(O)O)[C@@H](O)[C@H]1O
Relative velocity [1]: 1
Km [2]: 130 µM
Km [3]: 710 µM
Km [4]: 440 µM
inhibition [5]: 0%
inhibition [6]: 0%
inhibition [7]: 0%
Vmax [8]: 100%
Km [9]: 910 µM
Relative velocity [10]: 1
Relative velocity [11]: 1
Velocity [12]: 100%
